Measurements taken from ChEMBL document CHEMBL1921730, “The anti-malarial activity of bivalent imidazolium salts” (Bioorg Med Chem, 2011).
The source made the active and inactive calls. The rule behind the calls is not given here.

What was measured:
Plasmodium falciparum [1] = assay: Antiplasmodial activity against Plasmodium falciparum assessed as inhibition of merozoite invasion of RBCs at 0.2 mg/ml after 48 hrs by SYBR green 1 fluorescence-based flow cytometry; type: functional, organism-based
In short: (§1)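 Sorbitol-synchronized ring-stage P. falciparum set to 5% parasitemia and 0.5% hematocrit, then treated for 48 h. An equal volume of RPMI-1640 with 0.2 µL/mL stock SYBR-Green was added for 1 h in the dark before flow cytometry (~200,000 events). Quadrant counts of parasitized, non-parasitized and small DNA-containing events were taken relative to total erythrocytes.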

Plasmodium falciparum [2] = assay: Antiplasmodial activity against Plasmodium falciparum 3D7 assessed as reduction in parasitemia measured between day 1 and day 2 relative to control; type: functional, organism-based
In short: (§2)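 P. falciparum 3D7 cultures synchronized at mature stage on Percoll one day before the start. Set to 1% hematocrit and 2% parasitemia, treated with 40 nM or 83 nM compound, and sampled every 24 h for 4 days. Parasitemia counted on Giemsa-stained smears. Controls: uninfected RBCs, untreated cultures, sulfated β-cyclodextrin sodium salt and chloroquine.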

[3] = Ratio of IC50 for CHO cells to IC50 for Plasmodium falciparum
Plasmodium falciparum [4] = assay: Antiplasmodial activity against Plasmodium falciparum assessed as inhibition of parasite LDH activity after 72 hrs; type: functional, organism-based
In short: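 P. falciparum ItG grown in O+ human erythrocytes in RPMI-1640 with 10% human serum and 50 µM hypoxanthine. DMSO stocks (10 mg/mL) diluted two-fold serially; culture at 2% hematocrit and 2% parasitemia incubated 72 h at 37 °C under 95% N₂/3% CO₂/2% O₂. pLDH assay read at 595 nm after 1 h; IC50 by non-linear regression, mean ± SEM, n = 4; chloroquine positive control.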

CHO = assay: Cytotoxicity against CHO cells after 48 hrs by MTT assay; type: cell-based; conditions: Cricetulus griseus
In short: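 CHO cells grown in RPMI-1640 with 10% fetal calf serum, 25 mM HEPES and gentamicin, to 50% confluency, then given two-fold gradients from 10 mg/mL DMSO stocks; DMSO-only control. After 48 h, MTT (10 mg/mL) was added for 30 min, then DMSO; absorbance read at 650 nm. IC50 by non-linear regression of sigmoidal dose-response curves; four determinations, mean ± SEM.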

Plasmodium berghei [5] = assay: Antiplasmodial activity against Plasmodium berghei […] by SYBR green 1 assay; type: functional, organism-based
In short: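 P. berghei blood from an infected mouse (5% parasitemia) obtained by cardiac puncture and washed 3 times in RPMI. Plated at 2% hematocrit in a two-fold compound gradient. Wells agitated at 24 h to release merozoites, then incubated a further 24 h. SYBR-Green I fluorescence read-out; IC50 from four independent determinations, mean ± SEM.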

Plasmodium berghei [6] = assay: Antiplasmodial activity against Plasmodium berghei infected in BALB/c mouse assessed as delay in onset of parasitemia at 60 ug/day infused once daily for 3 days by Giemsa staining relative to control; type: functional, organism-based
In short: (§3)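 Female Balb/c mice, 6–8 weeks old, infected with 10⁶ P. berghei on Day 0 and followed by Giemsa-stained blood films until parasites appeared. Then infused once daily for three days with 0.5 mL RPMI-1640 or compound in RPMI-1640; vehicle control 1% (v/v) DMSO in RPMI-1640; chloroquine 15 mg/kg/day as positive control. Parasitemia by Giemsa films; five mice per group.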

Plasmodium falciparum [7] = assay: Antiplasmodial activity against Plasmodium falciparum assessed as inhibition of parasite adherence to RBCs at 20 uM after 48 hrs by microscopic analysis; type: functional, organism-based
Plasmodium falciparum [8] = assay: Antiplasmodial activity against Plasmodium falciparum assessed as inhibition of merozoite invasion of RBCs at 20 uM after 48 hrs by SYBR green 1 fluorescence-based flow cytometry; type: functional, organism-based; in short: as §1
Plasmodium falciparum [9] = assay: Antiplasmodial activity against Plasmodium falciparum assessed as inhibition of merozoite invasion of RBCs at 1 uM after 48 hrs by SYBR green 1 fluorescence-based flow cytometry; type: functional, organism-based; in short: as §1
Plasmodium falciparum [10] = assay: Antiplasmodial activity against Plasmodium falciparum 3D7 assessed as reduction in parasitemia at 40 nM measured between day 1 and day 2 relative to control; type: functional, organism-based; in short: as §2
Plasmodium falciparum [11] = assay: Antiplasmodial activity against Plasmodium falciparum 3D7 assessed as reduction in parasitemia at 83 nM measured between day 1 and day 2 relative to control; type: functional, organism-based; in short: as §2
Plasmodium berghei [12] = assay: Antiplasmodial activity against Plasmodium berghei infected in BALB/c mouse assessed as reduction in parasitemia at 15 mg/kg infused once daily for 4 days measured after 4 days by YOYO-1 staining based flow cytometry relative to control; set-up: scale not given: the % may be the effect or the level left
Plasmodium berghei [13] = assay: Antiplasmodial activity against Plasmodium berghei infected in BALB/c mouse assessed as delay in onset of parasitemia infused once daily for 3 days by Giemsa staining relative to control
Plasmodium berghei [14] = assay: Antiplasmodial activity against Plasmodium berghei infected in BALB/c mouse assessed as delay in onset of parasitemia at 75 ug/day infused once daily for 3 days by Giemsa staining relative to control; type: functional, organism-based; in short: as §3

IC50 (Plasmodium falciparum [4]) [µM]	SMILES	Ratio IC50 [3]	IC50 (CHO) [µM]	other results
9.2	Cl.Cl.c1cn(CCCCCCCCCCn2ccnc2)cn1	1.6	15	–
0.045	C[n+]1ccn(CCCOc2ccc(OCCCn3cc[n+](C)c3)cc2)c1.[I-].[I-]	2511	–	IC50 (Plasmodium berghei [5]): 0.046 µM
0.009	C[n+]1ccn(-c2ccc(-c3ccc(-n4cc[n+](C)c4)cc3)cc2)c1.[I-].[I-]	1000	9	–
4.1	Cl.Cl.c1cn(CCCCCCCCCCCCn2ccnc2)cn1	0.3	1.4	–
0.0005	C[n+]1ccn(CCCCCCCCCCCCCCCCn2cc[n+](C)c2)c1.[I-].[I-]	5400	2.7	–
4.7	C[n+]1ccn(CCCCCCCCn2cc[n+](C)c2)c1.[I-].[I-]	96	–	–
0.07	C[n+]1cn(-c2ccc(-c3ccc(-n4c[n+](C)c5ccccc54)cc3)cc2)c2ccccc21.[I-].[I-]	1400	98	–
93	c1cn(-c2ccc(-n3ccnc3)cc2)cn1	12	1110	–
11.2	C[n+]1ccn(-c2ccc(-n3cc[n+](C)c3)cc2)c1.[I-].[I-]	28	–	–
0.007	C[n+]1ccn(CCCCCCCCCCCCCn2cc[n+](C)c2)c1.[I-].[I-]	7286	51	Activity (Plasmodium berghei [6]): Active
1070	Cl.Cl.c1cn(CCCCn2ccnc2)cn1	1.8	1900	–
0.18	C[n+]1ccn(Cc2ccc(-c3ccc(Cn4cc[n+](C)c4)cc3)cc2)c1.[I-].[I-]	694	–	–
4.9	Cl.Cl.c1cn(CCCOc2ccc(OCCCn3ccnc3)cc2)cn1	10	50	–
90	Cl.Cl.c1cn(CCCCCCn2ccnc2)cn1	10	899	–
0.56	Cl.Cl.c1cn(CCCCCCCCCCCCCn2ccnc2)cn1	5.4	3	–
1.6	Cl.Cl.c1cn(CCCCCCCCCCCCCCn2ccnc2)cn1	2.8	4.4	–
0.0032	C[n+]1ccn(CCCCCCCCCCCCCCn2cc[n+](C)c2)c1.[I-].[I-]	3438	11	–
0.022	[Br-].[Br-].c1ccc(C[n+]2ccn(-c3ccc(-c4ccc(-n5cc[n+](Cc6ccccc6)c5)cc4)cc3)c2)cc1	550	12.1	–
0.4	c1cn(CCCCCCCCCCCCCCCCCCn2ccnc2)cn1	3	1.2	–
0.0061	C[n+]1ccn(CCCCCCCCCCCn2cc[n+](C)c2)c1.[I-].[I-]	6885	42	IC50 (Plasmodium berghei [5]): 0.05 µM
6	Cl.Cl.c1cn(CCCCCCCCn2ccnc2)cn1	23	140	–
0.012	CC[n+]1ccn(CCCCCCCCCCCCn2cc[n+](CC)c2)c1.[I-].[I-]	2833	34	IC50 (Plasmodium berghei [5]): 0.12 µM

Continued, compound first:

SMILES	IC50 (Plasmodium falciparum [4]) [µM]	Ratio IC50 [3]	IC50 (CHO) [µM]	other results
O=S(=O)(O)OC[C@H]1O[C@@H]2O[C@H]3[C@H](O)[C@@H](O)[C@@H](O[C@H]4[C@H](O)[C@@H](O)[C@@H](O[C@H]5[C@H](O)[C@@H](O)[C@@H](O[C@H]6[C@H](O)[C@@H](O)[C@@H](O[C@H]7[C@H](O)[C@@H](O)[C@@H](O[C@H]8[C@H](O)[C@@H](O)[C@@H](O[C@H]1[C@H](O)[C@H]2O)O[C@@H]8COS(=O)(=O)O)O[C@@H]7COS(=O)(=O)O)O[C@@H]6COS(=O)(=O)O)O[C@@H]5COS(=O)(=O)O)O[C@@H]4COS(=O)(=O)O)O[C@@H]3COS(=O)(=O)O	–	–	–	inhibition (Plasmodium falciparum [1]): Active; Activity (Plasmodium falciparum [2]): Active
CCC[n+]1ccn(CCCCCCCCCCCCn2cc[n+](CCC)c2)c1.[I-].[I-]	0.0008	97500	78	–
c1cn(CCCCCCCCCCCCCCCCn2ccnc2)cn1	0.65	2	1.3	–
C[n+]1ccn(CCCCCCCCCCCCCCCn2cc[n+](C)c2)c1.[I-].[I-]	0.002	600	1.2	–
C[n+]1ccn(CCCCCCCCCCCCCCCCCCn2cc[n+](C)c2)c1.[I-].[I-]	0.0009	1556	1.4	–
C[n+]1ccn(CCCCCCn2cc[n+](C)c2)c1.[I-].[I-]	2.6	56	–	–
c1cn(CCCCCCCCCCCCCCCCCCCCn2ccnc2)cn1	2.5	3.2	8	–
C[n+]1ccn(CCCCCCCCCCn2cc[n+](C)c2)c1.[I-].[I-]	0.082	695	57	–
C[n+]1ccn(CCCCCCCCCCCCn2cc[n+](C)c2)c1.[I-].[I-]	0.006	4333	26	inhibition (Plasmodium falciparum [7]): Active; inhibition (Plasmodium falciparum [8]): inactive
c1cn(Cc2ccc(-c3ccc(Cn4ccnc4)cc3)cc2)cn1	1.7	38	65	–
c1cn(-c2ccc(-c3ccc(-n4ccnc4)cc3)cc2)cn1	3.1	9	27	–
c1cn(CCCCCCCCCCCn2ccnc2)cn1	1.9	11	20	–
CCN(CC)CCCC(C)Nc1ccnc2cc(Cl)ccc12 (stereo unspecified)	–	–	–	inhibition (Plasmodium falciparum [9]): Active; Activity (Plasmodium falciparum [2]): Active
C[n+]1ccn(CCCCn2cc[n+](C)c2)c1.[I-].[I-]	67	1.8	–	–
O=C(Cn1cc[n+](CC(=O)c2ccc(Cl)cc2)c1)c1ccc(Cl)cc1	–	–	–	inhibition (Plasmodium falciparum [7]): Active; IC50 (Plasmodium berghei [5]): 4.2 µM; inhibition (Plasmodium falciparum [8]): inactive
Cl.Cl.c1ncn(CCCCCCCCCCCCn2cncn2)n1	19	0.6	11.7	–
O=[N+]([O-])c1ccc(C[n+]2ccn(-c3ccc(-c4ccc(-n5cc[n+](Cc6ccc([N+](=O)[O-])cc6)c5)cc4)cc3)c2)cc1.[Br-].[Br-]	0.023	609	14	–
C[n+]1ccn(CCCCCCCCCCCCCCCCCCCCn2cc[n+](C)c2)c1.[I-].[I-]	0.0021	667	1.4	–
Cl.Cl.c1cn(CCCCCCCCCCCCCCCn2ccnc2)cn1	0.93	3	2.8	–
C[n+]1cnn(CCCCCCCCCCCCn2c[n+](C)cn2)c1.[I-].[I-]	0.008	6500	52	Activity (Plasmodium falciparum [10]): inactive; inhibition (Plasmodium falciparum [7]): Active; Activity (Plasmodium falciparum [11]): Active; Activity (Plasmodium berghei [12]): 75%; inhibition (Plasmodium falciparum [8]): inactive; Activity (Plasmodium berghei [13]): 50%; Activity (Plasmodium berghei [14]): Active
